Here are results for two molecules from paper PMC5822492 (Pharmacognosy Magazine, 2018).

In one test the test system is HUVECs tube formation. The test is described as follows: Endothelial cell tube formation assay. In kind it is cell-based, human. A digest of the protocol:
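HUVECs grown in ECM-2 were trypsinized and resuspended in basal medium with 0.1% BSA. 5 × 10^4 cells were seeded onto tube-formation matrix plates with test compound or suramin as positive control, for 4–6 h at 37°C, 5% CO2. After HBSS washes, tube junctions were counted at ×4 and expressed as percentage inhibition.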

The subject of the next test is HepG2 cells. The test is described as follows: MTT cell proliferation inhibition, HepG2. In kind it is cell-based. Conditions: Homo sapiens, HepG2, 72 h, read-out: IC50±SD. Summed up:
(§1)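 HepG2 (passage 4–7), HUVEC and WRL68 cells (1 × 10^4) were exposed to test compound for 72 h, with 1% DMSO as negative control. Then 20 µL MTT (5 mg/mL in PBS) was added for 5 h at 37°C, 5% CO2. Absorbance was read at 570 nm against 630 nm reference, and viability expressed as percent of untreated cells. Triplicates were run and the experiment repeated three times.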

For test [1], the system named is chick chorioallantoic membrane neovascularization. Nature of the test: Chorioallantoic membrane. Conditions: 24 h, 6.25 and 12.5 μg/mL (Figure 3 legend). In kind it is in vivo, chicken. A digest of the protocol: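 On fertilized eggs incubated from day 5 at 37°C in constant humidity, 5 mL albumin was aspirated and the eggs laid horizontally to detach the CAM. Test compound in 1.2% agarose disks went onto the CAM through a shell window, with agarose-only disks as negative control. The window was taped and eggs incubated 24 h. Vessels were counted from dissecting-microscope photographs as mean count per CAM.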

Test [2] has as its system angiogenesis-related proteins of HepG2 cells. Nature of the test: Human cytokine. In kind it is cell-based. Conditions: HepG2, 6.25 μg/mL, cytokine array. A digest of the protocol: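 HepG2 cells were exposed to 6.25 µg/mL test compound. Samples with a biotinylated detection-antibody cocktail were bound to a membrane antibody array of angiogenesis proteins carrying duplicate spots. Detection used streptavidin-HRP chemiluminescence on X-ray film with densitometry. Values are fold change versus untreated cultures.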

Test [3] deals with human umbilical vein endothelial cells (HUVEC). The test is described as follows: MTT cell proliferation inhibition, HUVEC. Format: cell-based. Conditions: 72 h. A digest of the protocol: as §1
The subject of test [4] is microvessel outgrowth from rat aortic rings. Nature of the test: Ex vivo rat aortic ring assay. Conditions: 12.5 μg/mL, day 5, not significantly different from suramin. A digest of the protocol:
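Thoracic aortas from 10–12-week male Sprague Dawley rats were rinsed in HBSS with 2.5 µg/mL amphotericin B, cleaned and cut into 1 mm rings. Rings were embedded in fibrinogen (3 mg/mL)/thrombin gel in serum-free M199 with aprotinin, then fed M199 with 20% HIFCS and additives at 37°C, 5% CO2. Test compound ran 1.56–12.5 µg/mL, suramin positive, 1% DMSO negative. Day-5 sprouting area was measured (×4) in three experiments, six replicates each, as mean ± SD.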

Test [5] relates to VEGF, MMP-9 and NF-κB expression in HepG2 cells. Nature of the test: Western blot analysis of VEGF, MMP-9 and NF-κB. Conditions: 6.25 μg/mL, P < 0.05. Format: cell-based, human. (In general: In western blotting, separated proteins are transferred to a membrane and probed.)
For another test, the system named is WRL68 cells. Nature of the test: MTT cell proliferation inhibition, WRL68. Conditions: Homo sapiens, WRL68, 72 h, read-out: IC50±SD. In kind it is cell-based. A digest of the protocol:
as §1

For the next test, the system named is HepG2 cells migration. Nature of the test: Cell migration. Conditions: HepG2, 6.25, 12.5, 25 μg/mL, up to 96 h; untreated closed after 96 h. Format: cell-based, human. Summed up:
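Confluent HepG2 monolayers were scratched and exposed to 6.25, 12.5 or 25 µg/mL test compound, with images taken at 0, 12, 24, 30, 48, 54, 72, 78 and 96 h. Gap distances were measured by inverted microscopy (×20), using ten fields per treatment and at least 10 readings per field. Cell-free area gave percentage wound closure.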

[6] abbreviates: Homo sapiens, HUVEC, read-out: inhibition of endothelial tube formation.

In brackets after ≈: the same amount, converted by molar mass.

The inhibition is the change of the read-out against control, counted positive when it falls. In the case of `Cc1ccc(C(=O)Nc2ccc(S(=O)(=O)O)c3cc(S(=O)(=O)O)cc(S(=O)(=O)O)c23)cc1NC(=O)c1cccc(NC(=O)Nc2cccc(C(=O)Nc3cc(C(=O)Nc4ccc(S(=O)(=O)O)c5cc(S(=O)(=O)O)cc(S(=O)(=O)O)c45)ccc3C)c2)c1` [Suramin, reference compound], the inhibition at 100 µg/mL in the test on HUVECs tube formation (setting [6]) amounted to 96%.
One may read the IC50 as the point on the concentration scale where inhibition reaches its midpoint. Regarding `C/C1=C\CC(C)(C)/C=C/C(=O)/C(C)=C/CC1` [ZER, zerumbone], the “effect on endothelial tube network” value in the test on HUVECs tube formation (HUVECs, 3.125 μg/mL) was “reduced the intensity of network structures and caused the formation of incomplete and broken tubules”. Further, in the test with HUVECs tube formation (setting [6]), the inhibition at 12.5 µg/mL amounted to 89%. Moreover, the IC50 in the test with HepG2 cells was determined as 6.2 ± 0.7 µg/mL (≈ 28.4 µM). Moreover, in test [1], the “effect on CAM vasculature” value is reported as “vascular regression”. In test [2], the MMP expression result is reported as “inhibited expression”, the VEGF expression result was “inhibited expression”, the angiogenin expression entry is given as “inhibited expression” and the angiopoietin expression entry is “inhibited expression”. In addition, in test [2], the endostatin expression result is reported as “increasing expression” and the thrombospondin expression result is reported as “increasing expression”. In test [3] (Homo sapiens, read-out: IC50±SD, HUVEC, MTT, 72 h), the concentration for half-maximal inhibition (IC50) is > 50 µg/mL. For the same molecule, the “IC50±SD” value in [3] (MTT) turned out to be 62.0 ± 1.3 µg/mL (≈ 284 µM). For the same molecule, the inhibition of neovascularization result in test [4] is listed as “almost complete inhibition”. In addition, in test [5], the “Matrix metalloproteinase-9 (MMP-9) expression” value was “downregulation”, the NF-κB expression entry is listed as “downregulation” and the VEGF expression entry is recorded as “downregulation”. In addition, in the test on WRL68 cells, the concentration for half-maximal inhibition (IC50) was determined as 150 ± 0.4 µg/mL (≈ 687 µM). In the test with HepG2 cells migration, the scratch wound closure result is on record as “not scratch closure”.
